RORa activator: activators of orphan receptor RORA, primary screen, cell-based, luminescence; CHO-K1 Gal4-RORA LBD luciferase reporter; percent increase over mock-subtracted basal signal; activation, % at 10 µM; 1.5% of 65,000 active; AID 560, 2006;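 active = activation above the mean of all tested compounds plus 3 SD, cut at about 49% in these data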;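 also: 0% = DMSO-treated RORA cells and 100% = added signal equal to DMSO minus mock-transfected cells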
D1 allo mod: D1 CRE-luciferase signal change, two-sided – cell-based, HEK293 D1, dopamine EC30, D1 allosteric modulator project, primary screen; D(1A) dopamine receptor (Homo sapiens), P21728; dopamine EC30 potentiation; actives deviate in either direction; B-score at 10 µM; 5.9% of 58,000 active; AID 641, 2007;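 active = luminescence count or its row- and column-corrected plate score outside the 99.7% band of the plate's sample wells, on either side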
Htt clearance: clearance of mutant huntingtin inclusions, primary screen, imaging, HeLa Exon1htt(103Q)mCFP, confocal imaging; aggregate imaging; zero = plate's median compound well; inhibition, % at 1.5 µM; 0.42% of 47,000 active; AID 853, 2007;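 active = inhibition of aggregate fluorescence above about 70%, also judged a hit by eye on the cell image, limit read from the data, passing the limit was not always enough; inconclusive = no rule stated for this call; inactive = not judged a hit on image review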;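 also: cells exposed to compound for three days before fixation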
SF-1 act: activators of human SF-1, primary screen, cell-based, CHO-K1, Gal4-SF-1 LBD, luciferase luminescence | 1.9% of 65,000 active | Steroidogenic factor 1 (Homo sapiens), Q13285 | activation, % at 10 µM | AID 522, 2006 | CHO-K1 Gal4-SF-1 LBD luciferase reporter; % increase over DMSO SF-1-specific signal;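 active = activation above the mean activation of all tested compounds plus 3 SD, cut at about 50% in these data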
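Test system: CHO-K1 cells co-transfected with Gal4 DBD–human SF-1 LBD, 5xGal4 luciferase reporter. Quantity: 4,000 cells per well. Compound: 10 µM only. Incubation: compound added 1 h post-seeding, 20 h exposure at 37 °C, 5% CO2. Detection: SteadyLite luciferase luminescence. Replication: one test per compound.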
M1 antagonist: antagonists of rat M1 muscarinic receptor; 3.4% of 64,000 active; B-score at 10 µM; CHO-M1 cells, Fluo-4 calcium, ACh EC80 antagonist mode; hits give low values;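 active = calcium fluorescence response, raw or row-and-column corrected B-score, differing from the plate sample mean either way at a set confidence level, mostly lower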
Target sequence (P08482 whole entry, looked up): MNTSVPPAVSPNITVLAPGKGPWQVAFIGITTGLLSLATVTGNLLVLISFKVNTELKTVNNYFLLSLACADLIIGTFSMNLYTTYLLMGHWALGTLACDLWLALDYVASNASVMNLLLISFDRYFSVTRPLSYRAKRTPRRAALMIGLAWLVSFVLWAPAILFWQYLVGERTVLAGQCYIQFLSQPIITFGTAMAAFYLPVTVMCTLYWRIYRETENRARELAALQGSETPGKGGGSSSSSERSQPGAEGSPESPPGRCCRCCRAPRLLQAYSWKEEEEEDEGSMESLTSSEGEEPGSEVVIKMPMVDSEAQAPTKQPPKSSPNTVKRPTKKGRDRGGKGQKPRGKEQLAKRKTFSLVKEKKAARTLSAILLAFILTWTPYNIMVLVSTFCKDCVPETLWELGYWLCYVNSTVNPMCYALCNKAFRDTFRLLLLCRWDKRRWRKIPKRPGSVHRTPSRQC
M1 ag: M1 muscarinic receptor agonists, primary screen, CHO-M1 cells, Fluo-4 calcium, agonist mode; Fluo-4 calcium fluorescence; hits give high values; B-score at 10 µM; 3% of 64,000 active; AID 626, 2007;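 active = fluorescence rise, raw or as B-score row- and column-corrected plate score, outside the 99.7% band of its plate's samples, either direction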
D1 mod confirm: D1 receptor positive allosteric modulators, retest, confirmation, cell-based, HEK293 D1, CRE-luciferase, duplicate; shares compounds with D1 allo mod; dopamine EC30 potentiation; hits give high values; luminescence at 10 µM; 88% of 2,200 active; AID 642, 2007;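 active = luminescence in either of two replicates above the same-plate mean plus 3 SD of the low-dose dopamine control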
D1 no dopamine: D1 receptor agonism without dopamine, confirmation, mechanism study for D1 allosteric modulator project, cell-based, HEK293 D1, CRE-luciferase, secondary assay 1; luminescence at 10 µM; shares compounds with D1 allo mod; luminescence, no dopamine; hits give high values; 0.8% of 1,900 active; in the data active = luminescence above about 3900
Isoprot counter: alters isoproterenol CRE-luciferase response in HEK293 cells; shares compounds with D1 allo mod; HEK293 D1 CRE-luciferase, isoproterenol EC30 counter-screen; calls only at 10 µM; 63% of 2,200 active; AID 647;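 active = luminescence in either replicate above plate mean of wells with a partly effective reference agonist dose plus 3 SD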;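 also: isoproterenol raises cAMP through native beta-adrenoceptor Gs so signal bypasses D1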
The depositor's hits bear a star; i = inactive; ? = inconclusive; . = no result given; + = active, no number. This is a sample that favours compounds with a hit; in the whole collection about 11% have one here.

SMILES | RORa activator | D1 allo mod | Htt clearance | SF-1 act | M1 antagonist | M1 ag | D1 mod confirm | D1 no dopamine | Isoprot counter
Cc1cc2n(n1)C(c1c[nH]c3ccccc13)Nc1ccccc1-2 (stereo unspecified) | -6 | 0.87 | . | 22 | -2.1 | -0.026 | . | . | .
COc1ccc(-c2noc(-c3ccco3)n2)cc1OC | 44 | 5.2* | -62 | 50* | -0.032 | 0.73 | 18728* | 1452 | i
CC(C)CCn1c(SCc2ccc(Cl)cc2)nc2c1c(=O)[nH]c(=O)n2C | -17 | 14* | 56 | -1 | 0.0019 | 0.4 | 13248* | . | +
COCCNC(=O)CSc1nc2ccccc2c(=O)n1CCCC(=O)NCc1ccccc1 | 7 | -0.12 | -41 | 2 | 0.5 | -0.73 | . | . | .
CC1=C(C(=O)Nc2ccccc2Cl)C(c2ccc(N(C)C)cc2)NC(=O)N1 (stereo unspecified) | -15 | -0.27 | -32 | 1 | 0.017 | -1 | . | . | .
CC(C)(C)Sc1nc(O)cc(=O)[nH]1 | 6 | 2.1* | . | -2 | -0.23 | -0.47 | 5460 | 1436 | i
Cn1c(=O)c2c(nc(SCCCO)n2Cc2ccccc2Cl)n(C)c1=O | 2 | 3.9* | . | -11 | -0.05 | 0.45 | 6636* | 1528 | i
CCOC(=O)c1c(NC(=O)CN2CCN(c3ccccn3)CC2)sc2c1CCCC2 | -3 | . | . | 1 | 0.017 | -0.13 | . | . | .
COC(=O)C1=C(C)OC(N)=C(C#N)C1c1cc(C)sc1C (stereo unspecified) | . | . | -17 | . | . | . | . | . | .
COC(=O)c1ccc(CSc2nc3c(cnn3-c3ccc(F)cc3)c(=O)[nH]2)o1 | 0 | 5.3* | . | 6 | -0.14 | -0.21 | 9428* | 1608 | i
CCOC(=O)N1CCN(C(=O)Nc2cccc(Cl)c2)CC1 | . | . | -8 | . | . | . | . | . | .
Cc1c(NC(=O)C2(C)CCCCC2)c(=O)n(-c2ccccc2)n1C | 10 | . | . | -11 | -0.33 | -0.47 | . | . | .
COc1ccc(-c2nc(C(N)=O)c3[nH]c(=O)n(-c4cccc(C)c4)c3n2)c(OC)c1 | -3 | 7.7* | . | -11 | -0.76 | -0.63 | 10376* | 1548 | +
CCCCCn1c(Sc2nc3ccccc3s2)nc2c1c(=O)[nH]c(=O)n2C | -10 | 17* | -26 | -4 | 0.81 | 0.068 | 22672* | 1660 | +
COc1ccc(-c2cc(C(F)(F)F)n3nc(C)cc3n2)cc1 | -12 | 12* | . | 13 | 0.11 | -0.015 | 9368* | 1632 | +
Nn1c(SCC(=O)Nc2cccc(F)c2)nnc1C1CCCCC1 | -8 | 0.014 | -40 | -1 | -0.63 | 0.018 | . | . | .
CCOc1ccc(S(=O)(=O)N(C)C)cc1-c1nc2c(C(C)(C)C)nn(C)c2c(=O)[nH]1 | -5 | 3.1 | 14 | -22 | 0.38 | -0.0043 | . | . | .
O=c1c2ccccc2nc(SCc2nc(-c3ccccc3)no2)n1-c1ccc(F)cc1 | -2 | -0.39 | . | -4 | -0.42 | -1.8 | . | . | .
N#Cc1cc2c(nc1SCC(=O)Nc1nccs1)CCCCC2 | -46 | -1.3 | . | -38 | -1.2 | 0.89 | . | . | .
Cc1ccc(S(=O)(=O)NC2=NCCC2)cc1 | 0 | -0.69 | . | -14 | 0.87 | 0.15 | . | . | .
O=C(CCn1c(=O)oc2ccccc21)Nc1cccc(Cl)c1 | -16 | 14* | . | -19 | -0.08 | -1.3 | 6680 | 1488 | i
CC(NC(=O)c1ccco1)c1cccc2ccccc12 (stereo unspecified) | . | . | -34 | . | . | . | . | . | .
CCCCn1c2nc3ccccc3nc2c2c(=O)n(CCC(C)C)cnc21 | -13 | 1.7 | . | -18 | -1.8 | 0.039 | . | . | .
CC(=O)c1nn(-c2cccc(Cl)c2)cc1C(=O)c1ccco1 | -6 | 4.3* | . | -28 | -0.47 | -0.048 | 12508* | 1716 | i
COc1ccc(S(=O)(=O)N(CCc2ccccc2)CC(=O)O)cc1 | . | . | -9 | . | . | . | . | . | .
SMILES | RORa activator | D1 allo mod | Htt clearance | SF-1 act | M1 antagonist | M1 ag | D1 mod confirm | D1 no dopamine | Isoprot counter
COc1ccc(C)cc1S(=O)(=O)Nc1ccccc1C | -2 | -0.72 | -12 | -2 | 0.16 | -0.031 | . | . | .
CCc1cccc(NC2c3ccccc3C(=O)N2c2cccnc2)c1 (stereo unspecified) | 16 | 0.76 | . | -6 | -0.05 | 0.081 | . | . | .
CCn1c(SCc2nc(-c3ccc(OC)c(OC)c3)no2)nnc1-c1cccs1 | 12 | 5.3* | -70 | 1 | -1 | 0 | 11432* | 1604 | +
Cn1c(SCc2ccccc2F)nc2cccnc21 | 80* | 7.4* | 17 | 6 | -0.53 | -0.37 | 7412* | 1864 | +
CCC(=O)Nc1nonc1-c1nc2ccccc2n1Cc1cccc2ccccc12 | . | . | -131 | . | . | . | . | . | .
CCCCC(=O)Nc1cccc(-c2nn3c(C)nnc3s2)c1 | 15 | 0.26 | 18 | 5 | -1.1 | 0.63 | . | . | .
N#Cc1nc(N2CCOCC2)nc(N2CCOCC2)n1 | -6 | 5.1* | -10 | -11 | -0.24 | 0.05 | 12340* | 1704 | +
CCCn1c(=O)c(C(=O)NCc2ccncc2)c(O)c2ccccc21 | -4 | 5.2* | 13 | -22 | 0.0039 | -0.36 | 6720* | 1628 | i
Cc1sc2ncnc(SC(C)C#N)c2c1C (stereo unspecified) | -23 | 4.9* | 32 | -9 | 0.049 | 0.014 | 6756 | 1584 | i
COCCCn1c2nc3ccccc3nc2c2c(=O)n(CC3CCCO3)cnc21 (stereo unspecified) | -6 | 6.4* | . | 1 | 0.3 | 0.96 | 8104* | . | i
Cc1sc(NC(=O)c2oc3ccccc3c2C)c(C#N)c1C | 21 | 0.7 | 45 | 21 | -0.28 | -0.13 | . | . | .
COc1ccc(C(=O)Nc2nc(C)c(C)s2)cc1OC | . | . | -5 | . | . | . | . | . | .
Cc1ccc(CCNc2ccccc2C)cn1 | . | . | 57 | . | . | . | . | . | .
Cc1nc(N2CCOCC2)c2oc3ccccc3c2n1 | -3 | 4.6* | 21 | -8 | -0.25 | 0.17 | 13356* | 1720 | +

Assay outcomes deposited in PubChem BioAssay by several laboratories.
